Measurements of several laboratories.
ALK C1156Y: ALK tyrosine kinase receptor (ALK, Homo sapiens, UniProt Q9UM73, C1156Y)
ALK: ALK tyrosine kinase receptor (ALK, Homo sapiens, UniProt Q9UM73)
ALK L1196M: ALK tyrosine kinase receptor (ALK, Homo sapiens, UniProt Q9UM73, L1196M)

| Structure (SMILES) | target | effect on | technique | concentration | remaining binding |
| --- | --- | --- | --- | --- | --- |
| CC1=C(C#N)[C@@H](c2ccc3[nH]nc(C)c3c2)C(C#N)=C(c2ccc(Cl)cc2)N1 | ALK C1156Y | cell-free assay | competition with immobilised ligand | 1 µM | 100% |
| CC1CCCN1c1nccc(-c2cnn3ncccc23)n1 (stereo not shown) | ALK C1156Y | binding | – | 1 µM | 48% |
| Cc1c(NC(=O)c2cc(C(N)=O)nc3cc(F)ccc23)c(C(F)(F)F)nn1Cc1ccc(C(C)(C)C)cc1 | ALK | cell-free assay | competition with immobilised ligand | 1 µM | 96% |
| C=CC(=O)N1CCC(C(=O)NCC(=O)N2CCN(c3nc(-c4cnc(N)nc4C(F)F)nc(N4CCOCC4)n3)CC2)CC1 | ALK L1196M | binding | competition with immobilised ligand | 1 µM | 79% |
| CNC(=O)[C@@H]1CC[C@@H](n2c(-c3ccc4cnccc4c3)nc3ccc(C(=O)NCc4cccc(C(N)=O)c4)cc32)C1 | ALK L1196M | binding | competition with immobilised ligand | 1 µM | 100% |
| N[C@H]1CCN(c2nccc(-c3cnn4ncccc34)n2)C1 | ALK L1196M | binding | – | 1 µM | 74% |
| O=C(Nc1c[nH]nc1C(=O)NC1CCNCC1)c1cc(F)cc(F)c1 | ALK L1196M | binding | competition with immobilised ligand | 1 µM | 100% |
| O=C(NCCCN1CCOCC1)c1ccc(Nc2ncc(Cl)c(-c3ccc(Cl)s3)n2)cc1 | ALK L1196M | binding | competition with immobilised ligand | 1 µM | 90% |
| C[C@@H]1CCN(c2nccc(-c3cnn4ncccc34)n2)C1 | ALK L1196M | binding | – | 1 µM | 100% |
| CCC(=O)N[C@@H]1CC[C@H](C(=O)N(C)c2ccc(-c3nc4ccccc4o3)cc2)C1 | ALK | cell-free assay | competition with immobilised ligand | 1 µM | 99% |
| CN(c1nccc(-c2cnn3ncccc23)n1)C1CC1 | ALK C1156Y | binding | – | 1 µM | 100% |
| COc1ncc2cc3ccccc3nc2c1C#N | ALK L1196M | cell-free assay | competition with immobilised ligand | 5 µM | 94% |
| O=C(c1ccc(Nc2ncc(Cl)c(-c3cc4ccccc4s3)n2)cc1)N1CCC(N2CCCC2)CC1 | ALK | binding | competition with immobilised ligand | 1 µM | 68% |
| Cc1noc([C@H]2C[C@@H](c3ccc(C(F)(F)F)cc3)CN(C(=O)N3CCS(=O)(=O)C3)C2)n1 | ALK L1196M | cell-free assay | competition with immobilised ligand | 1 µM | 100% |
| F[C@@H]1CCN(c2nccc(-c3cnn4ncccc34)n2)C1 | ALK | binding | – | 1 µM | 100% |
| CO[C@H]1CC[C@H](CNc2ccc(S(=O)(=O)NC(=O)c3ccc(N4CCN(CC5=C(c6ccc(Cl)cc6)CC(C)(C)CC5)CC4)cc3Oc3cnc4[nH]ccc4c3)cc2[N+](=O)[O-])CC1 | ALK | cell-free assay | competition with immobilised ligand | 1 µM | 100% |
| C[C@@H](c1ccc(-n2cnc3c(N)ncnc32)cc1)N1CCc2nn(C)c(Cc3ccccc3)c2C1=O | ALK C1156Y | binding | competition with immobilised ligand | 0.1 µM | 57% |
| Nc1c(C(=O)NCc2ccc(C(=O)NCCCC3CCCCC3)cc2)cnn1-c1ccccc1 | ALK | cell-free assay | competition with immobilised ligand | 0.1 µM | 100% |
| c1cncc(-c2cccc(Nc3nccc(NC4CCCCC4)n3)c2)c1 | ALK C1156Y | binding | competition with immobilised ligand | 10 µM | 37% |
